Converted amounts (≈) assume the structure as drawn. Like-named read-outs stand apart in the source and are kept apart here.
Assays:
BaSecA1 = BaSecA1 (Bacillus anthracis, UniProt Q81X26); test: biochemical; set-up: species or system B. anthracis
S. aureus 6538 = test: Bacteriostatic effect; assay type: cell-based
E. coli NR698 = test: Bacteriostatic effect; assay type: cell-based; conditions: Escherichia coli, NR698, 24 h, read-out: MIC, E. coli NR698
EcSecA [1] = target: T1, EcSecA (Escherichia coli, UniProt P10408); test: In vitro translocation activity with SecA-liposomes; assay type: biochemical, E. coli; conditions: reconstituted SecA-only liposomes, proOmpA, immunoblots
T1 sequence (P10408 whole entry): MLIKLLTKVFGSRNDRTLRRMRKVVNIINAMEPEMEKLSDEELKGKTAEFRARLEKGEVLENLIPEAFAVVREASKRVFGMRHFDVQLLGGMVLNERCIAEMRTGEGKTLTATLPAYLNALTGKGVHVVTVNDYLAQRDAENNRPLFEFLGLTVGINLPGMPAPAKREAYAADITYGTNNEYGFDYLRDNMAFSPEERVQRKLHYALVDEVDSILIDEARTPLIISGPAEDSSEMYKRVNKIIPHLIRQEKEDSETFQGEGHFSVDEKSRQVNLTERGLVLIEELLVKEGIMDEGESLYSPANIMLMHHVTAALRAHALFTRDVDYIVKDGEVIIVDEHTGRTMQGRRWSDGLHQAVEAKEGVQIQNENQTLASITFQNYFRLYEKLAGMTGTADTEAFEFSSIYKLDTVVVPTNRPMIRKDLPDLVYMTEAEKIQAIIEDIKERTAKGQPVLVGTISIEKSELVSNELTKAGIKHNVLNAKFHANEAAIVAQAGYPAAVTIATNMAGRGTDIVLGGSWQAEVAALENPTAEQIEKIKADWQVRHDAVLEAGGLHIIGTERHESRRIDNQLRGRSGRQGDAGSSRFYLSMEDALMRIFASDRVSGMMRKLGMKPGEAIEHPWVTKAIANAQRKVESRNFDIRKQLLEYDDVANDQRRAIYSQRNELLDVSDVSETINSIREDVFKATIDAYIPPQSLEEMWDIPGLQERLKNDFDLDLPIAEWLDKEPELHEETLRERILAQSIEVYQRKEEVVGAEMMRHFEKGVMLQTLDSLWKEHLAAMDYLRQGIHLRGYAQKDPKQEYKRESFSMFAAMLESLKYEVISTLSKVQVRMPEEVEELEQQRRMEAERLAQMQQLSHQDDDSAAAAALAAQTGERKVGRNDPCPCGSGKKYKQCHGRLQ
Outline: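 Reconstituted SecA-only liposomes (stored at −80 °C, frozen-thawed once), E. coli SecA and proOmpA added separately to translocation buffer before the reaction, with 12 μg liposomes per reaction and varied SecA amounts. Test compound at various concentrations; reaction at 37 °C for 45 min. proOmpA translocation efficiency read by immunoblot.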

S. aureus K2908 (MepA−) = test: Bacteriostatic effect; assay type: cell-based; conditions: Staphylococcus aureus, read-out: Bacteriostatic effect, MIC, MepA− K2908
S. aureus Mu50 [2] = test: Bacteriostatic effect; assay type: cell-based; conditions: for Fold more effective than vancomycin (MIC) / Fold by which 7b and 12a are more effective than the antibiotic (MIC): S. aureus Mu50; for Fold more effective than vancomycin (MIC): vs vancomycin 8 μg/ml; for MIC: Staphylococcus aureus; for Fold by which 7b and 12a are more effective than the antibiotic (MIC): label = antibiotic compared; for MIC, S. aureus Mu50: MRSA strain Mu50, comparison with clinically used antibiotics
S. aureus K1758 (NorA−) = test: Bacteriostatic effect; assay type: cell-based; conditions: Staphylococcus aureus, read-out: Bacteriostatic effect, MIC, NorA− K1758
BsSecA = BsSecA (Bacillus subtilis, UniProt P28366); test: Ion-channel activity of SecA-liposomes in oocytes, BsSecA; assay type: biochemical
Sequence of BsSecA (P28366 whole entry): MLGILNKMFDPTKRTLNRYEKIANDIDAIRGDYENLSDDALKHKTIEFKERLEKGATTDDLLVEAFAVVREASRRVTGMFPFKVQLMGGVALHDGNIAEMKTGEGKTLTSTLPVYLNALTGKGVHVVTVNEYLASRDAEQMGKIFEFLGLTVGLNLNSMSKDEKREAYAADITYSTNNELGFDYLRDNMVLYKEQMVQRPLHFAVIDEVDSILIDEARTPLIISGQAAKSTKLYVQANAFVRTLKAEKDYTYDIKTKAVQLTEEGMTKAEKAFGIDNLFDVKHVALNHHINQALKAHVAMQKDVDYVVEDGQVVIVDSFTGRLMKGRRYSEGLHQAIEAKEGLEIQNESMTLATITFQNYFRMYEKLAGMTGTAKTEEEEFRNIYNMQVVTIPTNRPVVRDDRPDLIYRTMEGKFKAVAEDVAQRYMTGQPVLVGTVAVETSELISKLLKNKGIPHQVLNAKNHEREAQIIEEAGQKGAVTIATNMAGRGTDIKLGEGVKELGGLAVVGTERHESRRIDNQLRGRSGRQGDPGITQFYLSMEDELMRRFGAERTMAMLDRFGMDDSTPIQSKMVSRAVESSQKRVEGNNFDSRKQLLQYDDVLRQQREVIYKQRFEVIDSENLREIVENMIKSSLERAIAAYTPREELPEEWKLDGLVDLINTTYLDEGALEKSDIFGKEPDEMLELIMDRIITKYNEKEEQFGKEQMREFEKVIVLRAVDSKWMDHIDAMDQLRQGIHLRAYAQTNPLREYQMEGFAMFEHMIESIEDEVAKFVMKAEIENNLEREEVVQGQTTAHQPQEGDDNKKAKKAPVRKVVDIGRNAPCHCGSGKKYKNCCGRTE
Outline: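 Purified SecA was reconstituted into liposomes. After 3 hr at 23 C, ion current was recorded for 1 min by voltage clamp. Net inward/outward current gave channel opening.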

EcSecA [3] = target: T1, EcSecA; test: Ion-channel activity of SecA-liposomes in oocytes, EcSecA; assay type: biochemical, E. coli
Outline: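 SecA reconstituted with liposomes, plus proOmpA, 2 mM ATP, 1 mM Mg(OAc)2 and varied test compound concentrations, was injected into Xenopus laevis oocytes (120 ng liposomes, 120 ng SecA, 14 ng proOmpA per 50 nl). Oocytes were held 3 hr at 23 C, then current was recorded by voltage clamp for 1 min. Net channel current came from inward and outward currents.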

S. aureus K2361 (NorA++) = test: Bacteriostatic effect; assay type: cell-based; conditions: Staphylococcus aureus, read-out: Bacteriostatic effect, MIC, NorA++ K2361
EcSecAN68 = EcSecAN68 (Escherichia coli, UniProt P10408); test: biochemical; set-up: species or system E. coli
Sequence of EcSecAN68 (P10408 1-610): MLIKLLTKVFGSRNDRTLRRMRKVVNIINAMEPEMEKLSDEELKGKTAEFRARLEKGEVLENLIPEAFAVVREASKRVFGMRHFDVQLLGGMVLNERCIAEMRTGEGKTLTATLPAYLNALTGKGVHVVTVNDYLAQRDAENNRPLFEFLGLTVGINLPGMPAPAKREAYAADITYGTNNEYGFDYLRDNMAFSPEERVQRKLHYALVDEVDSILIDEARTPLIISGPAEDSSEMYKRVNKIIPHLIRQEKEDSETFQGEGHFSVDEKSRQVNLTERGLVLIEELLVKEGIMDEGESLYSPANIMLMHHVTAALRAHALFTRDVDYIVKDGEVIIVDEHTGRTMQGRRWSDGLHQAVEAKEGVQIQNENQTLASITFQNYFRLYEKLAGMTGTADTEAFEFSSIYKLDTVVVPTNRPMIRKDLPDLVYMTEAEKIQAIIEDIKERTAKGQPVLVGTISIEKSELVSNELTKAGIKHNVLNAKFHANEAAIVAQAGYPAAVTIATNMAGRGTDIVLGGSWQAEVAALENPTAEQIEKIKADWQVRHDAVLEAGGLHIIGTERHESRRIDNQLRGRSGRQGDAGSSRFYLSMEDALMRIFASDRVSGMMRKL

EcSecA [4] = target: T1, EcSecA; test: Intrinsic ATPase activity of full EcSecA; assay type: biochemical, E. coli
B. subtilis 168 = test: Bacteriostatic effect; assay type: cell-based; conditions: Bacillus subtilis, 168, 16 h, read-out: Bacteriostatic effect, MIC, B. subtilis 168
S. aureus K2068 (MepA++) = test: Bacteriostatic effect; assay type: cell-based; conditions: Staphylococcus aureus, read-out: Bacteriostatic effect, MIC, MepA++ K2068
S. aureus N315 = test: Bacteriostatic effect; assay type: cell-based; conditions: Staphylococcus aureus, N315, 16 h, read-out: Bacteriostatic effect, MIC, S. aureus N315
SpSecA = SpSecA (Streptococcus pyogenes, UniProt Q99Y96); test: Ion-channel activity of SecA-liposomes in oocytes, SpSecA; assay type: biochemical
Sequence of SpSecA (Q99Y96 whole entry): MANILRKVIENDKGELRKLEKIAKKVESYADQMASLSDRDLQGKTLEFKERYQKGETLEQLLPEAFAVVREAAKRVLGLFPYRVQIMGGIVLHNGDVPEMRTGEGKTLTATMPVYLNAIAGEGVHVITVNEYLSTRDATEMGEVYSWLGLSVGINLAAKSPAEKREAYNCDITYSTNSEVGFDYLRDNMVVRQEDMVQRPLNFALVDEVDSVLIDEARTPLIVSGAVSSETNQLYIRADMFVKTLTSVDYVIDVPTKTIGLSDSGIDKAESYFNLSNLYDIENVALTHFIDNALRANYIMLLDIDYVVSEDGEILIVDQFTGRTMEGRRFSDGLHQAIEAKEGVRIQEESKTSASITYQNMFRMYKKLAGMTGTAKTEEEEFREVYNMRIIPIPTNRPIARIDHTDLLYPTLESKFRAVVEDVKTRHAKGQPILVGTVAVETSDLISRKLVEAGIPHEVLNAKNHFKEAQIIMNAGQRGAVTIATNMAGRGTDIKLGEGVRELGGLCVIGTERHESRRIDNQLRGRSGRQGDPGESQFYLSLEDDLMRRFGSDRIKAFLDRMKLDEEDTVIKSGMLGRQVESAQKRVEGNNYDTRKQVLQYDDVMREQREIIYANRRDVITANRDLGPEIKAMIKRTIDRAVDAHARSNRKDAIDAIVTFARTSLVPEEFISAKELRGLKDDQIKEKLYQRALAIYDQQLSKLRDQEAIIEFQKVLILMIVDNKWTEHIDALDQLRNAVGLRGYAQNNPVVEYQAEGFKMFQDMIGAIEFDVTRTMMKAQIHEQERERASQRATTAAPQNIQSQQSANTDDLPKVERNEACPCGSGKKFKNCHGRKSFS

S. aureus Mu3 = test: Bacteriostatic effect; assay type: cell-based; conditions: Staphylococcus aureus, MU3, 16 h, read-out: Bacteriostatic effect, MIC, S. aureus Mu3
SaSecA1 = target: T2, SaSecA1 (Staphylococcus aureus, UniProt O06446); test: Ion-channel activity of SecA-liposomes in oocytes, SaSecA1; assay type: biochemical
T2 sequence (O06446 1-843): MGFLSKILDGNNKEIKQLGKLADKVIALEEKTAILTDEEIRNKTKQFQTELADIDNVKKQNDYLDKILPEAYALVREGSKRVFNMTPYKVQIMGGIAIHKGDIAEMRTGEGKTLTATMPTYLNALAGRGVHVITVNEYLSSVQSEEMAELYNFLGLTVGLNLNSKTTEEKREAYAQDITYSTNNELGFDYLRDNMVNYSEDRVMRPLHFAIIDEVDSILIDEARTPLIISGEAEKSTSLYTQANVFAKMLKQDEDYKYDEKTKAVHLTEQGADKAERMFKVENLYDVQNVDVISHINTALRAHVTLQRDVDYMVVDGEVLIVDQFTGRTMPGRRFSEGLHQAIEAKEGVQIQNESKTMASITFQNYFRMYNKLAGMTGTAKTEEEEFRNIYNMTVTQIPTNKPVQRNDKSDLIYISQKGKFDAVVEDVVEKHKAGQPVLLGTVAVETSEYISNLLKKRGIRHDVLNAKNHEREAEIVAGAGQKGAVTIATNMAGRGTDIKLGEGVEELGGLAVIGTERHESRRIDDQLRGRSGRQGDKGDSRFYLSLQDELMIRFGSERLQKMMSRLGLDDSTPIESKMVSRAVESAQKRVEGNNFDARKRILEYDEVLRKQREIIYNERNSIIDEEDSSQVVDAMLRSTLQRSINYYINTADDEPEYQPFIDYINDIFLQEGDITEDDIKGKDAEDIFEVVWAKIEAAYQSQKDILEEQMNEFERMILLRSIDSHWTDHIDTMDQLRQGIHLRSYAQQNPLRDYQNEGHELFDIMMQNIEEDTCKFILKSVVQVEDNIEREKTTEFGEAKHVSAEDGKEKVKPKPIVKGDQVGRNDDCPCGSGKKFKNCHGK

S. aureus Newman = test: Bacteriostatic effect; assay type: cell-based; conditions: Staphylococcus aureus, 16 h, read-out: Bacteriostatic effect, MIC, S. aureus Newman
S. aureus Mu50 [5] = test: Bactericidal effect; assay type: cell-based; conditions: at 50 μM, 2 hr treatment
Outline: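 S. aureus Mu50 cells in log phase (OD600 ≈ 0.5) were mixed with a range of test compound concentrations and shaken at 1,000 rpm at 37 °C for 2 hr. Cultures were serially diluted in LB broth, plated on LB agar and incubated at 37 °C overnight. Colony-forming units were counted, and the bactericidal effect was taken as the reduction in CFU.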

[6] = Staphylococcus aureus, 6538, 16 h, read-out: Bacteriostatic effect, MIC, S. aureus 6538
[7] = Staphylococcus aureus, 6538, 24 h, read-out: MIC, S. aureus 6538
[8] = MRSA, read-out: MIC, S. aureus Mu50
[9] = MU50, 16 h, read-out: Bacteriostatic effect, MIC, S. aureus Mu50

Sequence of BaSecA1 (Q81X26 whole entry, looked up): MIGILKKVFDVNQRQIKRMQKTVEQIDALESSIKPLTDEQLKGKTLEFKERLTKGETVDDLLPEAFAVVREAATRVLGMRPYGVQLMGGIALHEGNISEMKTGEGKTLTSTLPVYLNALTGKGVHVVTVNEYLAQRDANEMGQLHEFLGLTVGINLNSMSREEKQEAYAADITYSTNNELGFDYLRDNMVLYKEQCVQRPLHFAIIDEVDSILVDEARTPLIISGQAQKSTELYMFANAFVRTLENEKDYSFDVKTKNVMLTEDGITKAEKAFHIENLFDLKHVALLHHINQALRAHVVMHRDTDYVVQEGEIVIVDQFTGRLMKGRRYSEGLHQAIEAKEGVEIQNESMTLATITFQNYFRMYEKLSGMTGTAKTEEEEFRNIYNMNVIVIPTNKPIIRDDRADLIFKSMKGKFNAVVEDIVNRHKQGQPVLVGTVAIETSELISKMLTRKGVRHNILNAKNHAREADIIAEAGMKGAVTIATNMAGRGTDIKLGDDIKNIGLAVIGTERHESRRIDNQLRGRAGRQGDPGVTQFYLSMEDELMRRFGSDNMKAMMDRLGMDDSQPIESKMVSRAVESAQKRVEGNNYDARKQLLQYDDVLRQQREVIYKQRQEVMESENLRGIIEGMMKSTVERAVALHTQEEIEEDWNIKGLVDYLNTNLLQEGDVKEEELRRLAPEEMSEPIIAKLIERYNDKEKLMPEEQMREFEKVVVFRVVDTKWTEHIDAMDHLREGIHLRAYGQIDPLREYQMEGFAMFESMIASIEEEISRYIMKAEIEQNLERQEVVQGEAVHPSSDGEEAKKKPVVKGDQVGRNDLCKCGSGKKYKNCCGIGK

Compound: FC(F)(F)c1cc(-c2nnc(Sc3cc(Cl)nc(Sc4ccccc4)n3)[nH]2)cc(C(F)(F)F)c1 [Compound 12a, 4-((5-(3,5-Bis(trifluoromethyl)phenyl)-4H-1,2,4-triazol-3-yl)thio)-6-chloro-2-(phenylthio) Pyrimidine]
- IC50 (BaSecA1): 1 µM
- MIC (S. aureus 6538; [6]): 1.8 µM (≈ 0.961 µg/mL)
- MIC (S. aureus 6538; [7]): 1.8 µM (≈ 0.961 µg/mL)
- MIC (E. coli NR698): 3.1 µM (≈ 1.66 µg/mL)
- IC50 (EcSecA [1]): 4.8 µM
- MIC (S. aureus K2908 (MepA−)): 1 µM (≈ 0.534 µg/mL)
- Fold more effective than vancomycin (MIC) (S. aureus Mu50 [2]): 18 fold
- MIC (S. aureus Mu50 [2]; [8]): 0.43 µg/mL
- MIC (S. aureus Mu50 [2]; [9]): 0.8 µM
- MIC (S. aureus K1758 (NorA−)): 1.6 µM (≈ 0.854 µg/mL)
- IC50 (BsSecA): 2.3 µM
- IC50 (EcSecA [3]): 1.3 µM
- MIC (S. aureus K2361 (NorA++)): 1.8 µM (≈ 0.961 µg/mL)
- IC50 (EcSecAN68): 20 µM
- IC50 (EcSecA [4]): > 200 µM
- MIC (B. subtilis 168): 0.8 µM (≈ 0.427 µg/mL)
- MIC (S. aureus K2068 (MepA++)): 1.3 µM (≈ 0.694 µg/mL)
- MIC (S. aureus N315): 0.8 µM (≈ 0.427 µg/mL)
- IC50 (SpSecA): 1.3 µM
- MIC (S. aureus Mu3): 1.6 µM (≈ 0.854 µg/mL)
- IC50 (SaSecA1): 1 µM

Compound: CSc1nc(Cl)cc(Sc2nnc(-c3cc(C(F)(F)F)cc(C(F)(F)F)c3)[nH]2)n1 [Compound 7b, 4-((5-(3,5-Bis(trifluoromethyl)phenyl)-4H-1,2,4-triazol-3-yl)thio)-6-chloro-2-(methylthio)pyrimidine]
- MIC (S. aureus 6538; [6]): 3.1 µM (≈ 1.46 µg/mL)
- MIC (S. aureus 6538; [7]): 3.1 µM (≈ 1.46 µg/mL)
- MIC (E. coli NR698): 4.7 µM (≈ 2.22 µg/mL)
- MIC (S. aureus Newman): 1.6 µM (≈ 0.755 µg/mL)
- IC50 (EcSecA [1]): 2 µM
- MIC (S. aureus K2908 (MepA−)): 2.1 µM (≈ 0.991 µg/mL)
- Fold more effective than vancomycin (MIC) (S. aureus Mu50 [2]): 10 fold
- MIC (S. aureus Mu50 [2]; [8]): 0.75 µg/mL
- MIC (S. aureus Mu50 [2]; [9]): 1.6 µM
- MIC (S. aureus K1758 (NorA−)): 3.1 µM (≈ 1.46 µg/mL)
- Mode of inhibition, SecA-liposome channel activity, EcSecA (EcSecA [3]; inhibition kinetics, Figure 4): non-competitive inhibitor
- MIC (S. aureus K2361 (NorA++)): 3.1 µM (≈ 1.46 µg/mL)
- IC50 (EcSecA [4]): > 200 µM
- MIC (B. subtilis 168): 1.6 µM (≈ 0.755 µg/mL)
- MIC (S. aureus K2068 (MepA++)): 3.1 µM (≈ 1.46 µg/mL)
- MIC (S. aureus N315): 0.8 µM (≈ 0.377 µg/mL)
- MIC (S. aureus Mu3): 3.1 µM (≈ 1.46 µg/mL)
- Mode of inhibition, SecA-liposome channel activity, SaSecA (SaSecA1; inhibition kinetics, Figure 4): non-competitive inhibitor
- Decrease of CFU of S. aureus Mu50 (S. aureus Mu50 [5]): 2 log units

Compound: CC[C@H]1OC(=O)[C@H](C)[C@@H](O[C@H]2C[C@@](C)(OC)[C@@H](O)[C@H](C)O2)[C@H](C)[C@@H](O[C@@H]2O[C@H](C)C[C@H](N(C)C)[C@H]2O)[C@](C)(O)C[C@@H](C)C(=O)[C@H](C)[C@@H](O)[C@]1(C)O [erythromycin]
- Fold by which 7b and 12a are more effective than the antibiotic (MIC) (S. aureus Mu50 [2]): > 1600 fold
- MIC (S. aureus Mu50 [2]; [8]): 1250 µg/mL

Compound: NC[C@H]1O[C@H](O[C@H]2[C@H](O)[C@@H](O[C@H]3O[C@H](CO)[C@@H](O)[C@H](N)[C@H]3O)[C@H](N)C[C@@H]2N)[C@H](O)[C@@H](O)[C@@H]1O [kanamycin]
- MIC, S. aureus Mu50 (S. aureus Mu50 [2]): 1000 µg/mL (≈ 2060 µM)
- Fold by which 7b and 12a are more effective than the antibiotic (MIC) (S. aureus Mu50 [2]): > 1300 fold

Compound: CO[C@H]1/C=C/O[C@@]2(C)Oc3c(C)c(O)c4c(O)c(c(/C=N/N5CCN(C)CC5)c(O)c4c3C2=O)NC(=O)/C(C)=C\C=C\[C@H](C)[C@H](O)[C@@H](C)[C@@H](O)[C@@H](C)[C@H](OC(C)=O)[C@@H]1C [rifampicin]
- Fold by which 7b and 12a are more effective than the antibiotic (MIC) (S. aureus Mu50 [2]): > 1300 fold
- MIC (S. aureus Mu50 [2]; [8]): 1000 µg/mL

Compound: polymyxin B
- MIC, S. aureus Mu50 (S. aureus Mu50 [2]): 31 µg/mL
- Fold by which 7b and 12a are more effective than the antibiotic (MIC) (S. aureus Mu50 [2]): > 40 fold

Compound: CC1(C)S[C@@H]2[C@H](NC(=O)[C@H](N)c3ccccc3)C(=O)N2[C@H]1C(=O)O [ampicillin]
- Fold by which 7b and 12a are more effective than the antibiotic (MIC) (S. aureus Mu50 [2]): > 1300 fold
- MIC (S. aureus Mu50 [2]; [8]): 1000 µg/mL
